Data as given in ChEMBL document CHEMBL1629557, “Development of intergenotypic chimeric replicons to determine the broad-spectrum antiviral activities of hepatitis C virus polymerase inhibitors” (Antimicrob Agents Chemother, 2008).

Key:
Hepatitis C virus [1] = test: Antiviral activity against Hepatitis C virus genotype 1a H77 infected in human Huh7.5 cells assessed as decrease in viral RNA replication after 3 days by hRLuc reporter gene assay; format: functional, organism-based, Hepacivirus hominis; settings: genotype 1a H77, Huh-7, 72 h
Method in brief: (§1)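 Stable Huh7.5 replicon cell lines, kept in medium with 250 μg/ml G418, seeded at 2e4/well and settled 30 min. Compounds were added in half-log serial dilutions with solvent (compound-free) controls for 3 days at 37°C, then hRLuc activity was read. Fold change is EC50 relative to wild-type Con-1.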

Hepatitis C virus [2] = test: Antiviral activity against Hepatitis C virus genotype 2a JFH1 infected in human Huh7.5 cells assessed as decrease in viral RNA replication after 3 days by hRLuc reporter gene assay; format: functional, organism-based, Hepacivirus hominis; settings: JFH-1, Huh-7, 72 h; method in brief: as §1
Hepatitis C virus [3] = test: Ratio of EC50 for wild-type Hepatitis C virus isolate Con1 to EC50 for Hepatitis C virus isolate Con1 transfected with NS5B polymerase of HCV genotype 2b in human Huh7.5 cells by hRLuc reporter gene assay; format: functional, Hepacivirus hominis, Huh-7; method in brief: as §1
Hepatitis C virus [4] = test: Antiviral activity against Hepatitis C virus isolate Con1 transfected with NS5B polymerase of HCV genotype 2b in human Huh7.5 cells assessed as decrease in viral RNA replication after 3 days by hRLuc reporter gene assay; format: functional, organism-based, Hepacivirus hominis; settings: Con1, Huh-7, 72 h; method in brief: as §1
Hepatitis C virus [5] = test: Ratio of EC50 for wild-type Hepatitis C virus isolate Con1 to EC50 for Hepatitis C virus isolate Con1 transfected with NS5B polymerase of HCV genotype 5a in human Huh7.5 cells by hRLuc reporter gene assay; format: functional, Hepacivirus hominis, Huh-7; method in brief: as §1
Hepatitis C virus [6] = test: Ratio of EC50 for wild-type Hepatitis C virus isolate Con1 to EC50 for Hepatitis C virus isolate Con1 transfected with NS5B polymerase of HCV genotype 3a in human Huh7.5 cells by hRLuc reporter gene assay; format: functional, Hepacivirus hominis, Huh-7; method in brief: as §1
Hepatitis C virus [7] = test: Ratio of EC50 for wild-type Hepatitis C virus isolate Con1 to EC50 for Hepatitis C virus isolate Con1 transfected with NS5B polymerase of HCV genotype 4a in human Huh7.5 cells by hRLuc reporter gene assay; format: functional, Hepacivirus hominis, Huh-7; method in brief: as §1
Hepatitis C virus [8] = test: Antiviral activity against Hepatitis C virus isolate Con1 infected in human Huh7.5 cells assessed as decrease in viral RNA replication after 3 days by hRLuc reporter gene assay; format: functional, organism-based, Hepacivirus hominis; settings: Con1, Huh-7, 72 h; method in brief: as §1
Hepatitis C virus [9] = test: Ratio of EC50 for wild-type Hepatitis C virus isolate Con1 to EC50 for Hepatitis C virus genotype 2a JFH1 in human Huh7.5 cells by hRLuc reporter gene assay; format: functional, Hepacivirus hominis, Huh-7; method in brief: as §1
Hepatitis C virus [10] = test: Antiviral activity against Hepatitis C virus isolate Con1 transfected with NS5B polymerase of HCV genotype 5a infected in human Huh7.5 cells assessed as decrease in viral RNA replication after 3 days by hRLuc reporter gene assay; format: functional, organism-based, Hepacivirus hominis; settings: Con1, Huh-7, 72 h; method in brief: as §1
Hepatitis C virus [11] = test: Ratio of EC50 for wild-type Hepatitis C virus isolate Con1 to EC50 for Hepatitis C virus isolate Con1 with NS5B polymerase L419I and I482L mutant in human Huh7.5 cells by hRLuc reporter gene assay; format: functional, Hepacivirus hominis, Huh-7
Method in brief: (§2)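 Transient assay: Huh7.5 cells electroporated with 10 μg in vitro replicon transcript at 220 V, seeded at 6 × 10^4 cells/well, and given 4 h recovery. Half-log serial compound dilutions with solvent controls were then added for 3 days at 37°C, and hRLuc luciferase was read. EC50 was taken as 50% of compound-free signal by nonlinear regression, as mean ± SD of 2–3 independent experiments. Fold change is relative to wild-type Con-1.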

Hepatitis C virus [12] = test: Antiviral activity against Hepatitis C virus isolate Con1 transfected with NS5B polymerase of HCV genotype 3a infected in human Huh7.5 cells assessed as decrease in viral RNA replication after 3 days by hRLuc reporter gene assay; format: functional, organism-based, Hepacivirus hominis; settings: Con1, Huh-7, 72 h; method in brief: as §1
Hepatitis C virus [13] = test: Ratio of EC50 for wild-type Hepatitis C virus isolate Con1 to EC50 for Hepatitis C virus isolate Con1 with NS5B polymerase L419I mutant in human Huh7.5 cells by hRLuc reporter gene assay; format: functional, Hepacivirus hominis, Huh-7; method in brief: as §2
Hepatitis C virus [14] = test: Ratio of EC50 for wild-type Hepatitis C virus isolate Con1 to EC50 for Hepatitis C virus isolate Con1 with NS5B polymerase I482L mutant in human Huh7.5 cells by hRLuc reporter gene assay; format: functional, Hepacivirus hominis, Huh-7; method in brief: as §2
Hepatitis C virus [15] = test: Ratio of EC50 for wild-type Hepatitis C virus isolate Con1 to EC50 for Hepatitis C virus genotype 1a H77 in human Huh7.5 cells by hRLuc reporter gene assay; format: functional, Hepacivirus hominis, Huh-7; method in brief: as §1
Hepatitis C virus [16] = test: Antiviral activity against Hepatitis C virus isolate Con1 transfected with NS5B polymerase of HCV genotype 4a infected in human Huh7.5 cells assessed as decrease in viral RNA replication after 3 days by hRLuc reporter gene assay; format: functional, organism-based, Hepacivirus hominis; settings: Con1, Huh-7, 72 h; method in brief: as §1

Compound | EC50 (Hepatitis C virus [1]) [nM] | EC50 (Hepatitis C virus [2]) [nM] | fold change (FC) (Hepatitis C virus [3]) | EC50 (Hepatitis C virus [4]) [nM] | fold change (FC) (Hepatitis C virus [5]) | fold change (FC) (Hepatitis C virus [6]) | fold change (FC) (Hepatitis C virus [7]) | EC50 (Hepatitis C virus [8]) [nM] | fold change (FC) (Hepatitis C virus [9]) | EC50 (Hepatitis C virus [10]) [nM] | fold change (FC) (Hepatitis C virus [11]) | EC50 (Hepatitis C virus [12]) [nM] | fold change (FC) (Hepatitis C virus [13]) | fold change (FC) (Hepatitis C virus [14]) | fold change (FC) (Hepatitis C virus [15]) | EC50 (Hepatitis C virus [16]) [nM]
NC(=O)COc1ccc2c(c1)S(=O)(=O)N=C(c1c(O)c3ccccc3n(NC3CCC3)c1=O)N2 | 140 | > 32000 | >970 | > 32000 | 152 | >970 | 758 | 33 | >970 | 5000 | 0.2 | > 32000 | 0.2 | 0.5 | 4 | 25000
CNC(=O)c1c(-c2ccc(F)cc2)oc2cc(N(CCO)S(C)(=O)=O)c(C3CC3)cc12 [NESBUVIR] | 38 | 130 | 1 | 55 | 0.1 | 1 | 2 | 42 | 3 | 3.2 | 3 | 51 | 2 | 1 | 1 | 69
COc1ccc2c(O[C@@H]3C[C@H]4C(=O)N[C@@]5(C(=O)O)C[C@@H]5/C=C\CCCCC[C@H](NC(=O)OC(C)(C)C)C(=O)N4C3)cc(-c3ccccn3)nc2c1 [listing 1 of 2 here] | 20 | 740 |  | 26 |  |  |  | 6.6 |  | 23 |  | 22 |  |  |  | 53
C[C@@]1(O)[C@H](O)[C@@H](CO)O[C@H]1n1ccc(N)nc1=O |  |  | 0.4 |  | 0.5 | 0.2 | 2 |  | 1 |  | 2 |  | 1 | 1 | 1 | 
CC(C)C#Cc1cc(N(C(=O)[C@H]2CC[C@H](C)CC2)C(C)C)c(C(=O)O)s1 | 20 | 6100 | >1280 | > 32000 | 8 | >1280 | 88 | 25 | 244 | 200 | 2238 | > 32000 | 326 | 201 | 1 | 2200
O=C(O)c1ccc2c(c1)nc(-c1ccc(OCc3cc(C(=O)N4CCC(O)CC4)ccc3-c3ccc(Cl)cc3)cc1F)n2C1CCCCC1 | 490 | 6900 | 33 | 30000 | 0.2 | 0.2 | 2 | 900 | 8 | 160 | 8 | 210 | 4 | 3 | 1 | 1500
COc1ccc2c(O[C@@H]3C[C@H]4C(=O)N[C@@]5(C(=O)O)C[C@@H]5/C=C\CCCCC[C@H](NC(=O)OC(C)(C)C)C(=O)N4C3)cc(-c3ccccn3)nc2c1 [listing 2 of 2 here] |  |  | 4 |  | 3 | 3 | 8 |  | 112 |  |  |  |  |  | 3 | 
